Assay results: PMC4137555 (Methods in enzymology, 2011)
Values joined by “and” are separate entries in the source; they are usually repeats but may differ in a detail not shown here. Equal entries are not always repeated. Ends that are not written are not given here. Peptide text beside a SMILES is read from it. * marks the point of attachment. Dansyl = CN(C)c1cccc2c(S(=O)(=O)*)cccc12

T1: Tiam2 PDZ domain (Homo sapiens, UniProt Q8IVF5)
T1 sequence (Q8IVF5 890-976 limits assumed): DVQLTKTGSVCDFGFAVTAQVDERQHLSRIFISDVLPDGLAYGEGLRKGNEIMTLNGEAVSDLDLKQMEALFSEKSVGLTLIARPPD

T2: KP-4E-Sdc1 peptide
T2 chain: Dansyl-QEEYYA


Columns and labels:
[1] = target: Tiam1 PDZ domain (wild-type) (Homo sapiens, UniProt Q13009); assay type: binding; details: for Kd: SD; for ΔGb (free energy of binding): calculated from the dissociation constant, error by error propagation, 25 °C; for ΔΔGb: ΔΔGb = ΔGb(Core) − ΔGb(peptide); for Σ Singles: sum of the ΔΔGb of the two single-mutant peptides; for binding to the Tiam1 PDZ domain (in words): unpublished data of the authors
Tiam1 PDZ domain (wild-type), sequence (Q13009 841-930 limits assumed): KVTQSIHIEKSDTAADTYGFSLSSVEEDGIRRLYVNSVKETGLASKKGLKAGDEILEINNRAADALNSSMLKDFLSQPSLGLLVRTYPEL
In short: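 His6-tagged Tiam1 PDZ domain expressed in E. coli BL21(DE3), purified by nickel-chelate and size-exclusion chromatography, tag removed with rTEV. N-terminally dansylated peptides (2 or 5 μM) in 20 mM PO4, 50 mM NaCl, 0.5 mM EDTA, pH 6.8, at 25 °C; PDZ added in 20–30 steps. Anisotropy read at λex 340/λem 555 nm and fit hyperbolically. Triplicate titrations, mean Kd ± standard deviation.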

[2] = target: T1, Tiam2 PDZ domain; test: Peptide binding to the Tiam2 PDZ domain; details: unpublished data of the authors
[3] = target: Model peptide; details: cited from earlier work
[4] = target: T2, KP-4E-Sdc1 peptide; test: fluorescence anisotropy

Molecule	Kd [1]	ΔGb (free energy of binding) [1]	ΔΔGb [1]	other results
CN(C)c1cccc2c(S(=O)(=O)N[C@@H](CO)C(=O)N[C@@H](CO)C(=O)N[C@@H](CCC(N)=O)C(=O)N[C@@H](CCCCN)C(=O)N[C@@H](CCC(=O)O)C(=O)N[C@@H](Cc3ccc(O)cc3)C(=O)N[C@@H](Cc3ccc(O)cc3)C(=O)N[C@@H](Cc3ccccc3)C(=O)O)cccc12 [AP0F–Caspr4] (Dansyl-SSQKEYYF-OH)	89 ± 5 µM	-5.52 ± 0.06 kcal/mol	-0.17 ± 0.08 kcal/mol	–
CN(C)c1cccc2c(S(=O)(=O)N[C@@H](CCC(=O)O)C(=O)N[C@@H](CC(N)=O)C(=O)N[C@@H](CCC(N)=O)C(=O)N[C@@H](CCCCN)C(=O)N[C@@H](CCC(=O)O)C(=O)N[C@@H](Cc3ccc(O)cc3)C(=O)N[C@@H](Cc3ccccc3)C(=O)N[C@@H](Cc3ccccc3)C(=O)O)cccc12 [Caspr4] (Dansyl-ENQKEYFF-OH)	19 ± 0.4 µM	-6.43 ± 0.02 kcal/mol	-1.09 ± 0.05 kcal/mol	ΔΔΔGint (interaction energy, double-mutant cycle) ([1]; double-mutant cycle of evolved peptides: Core, two single mutants, double mutant): -0.51 kcal/mol and -0.51 ± 0.08 kcal/mol; Σ Singles [1]: -0.57 ± 0.09 kcal/mol; binding to the Tiam1 PDZ domain (in words) [1]: bound the Tiam1 PDZ domain; binding to the Tiam2 PDZ domain (in words) [2]: bound the PDZ domain tightly
C[C@H](NC(=O)[C@H](Cc1ccc(O)cc1)NC(=O)[C@H](Cc1ccc(O)cc1)NC(=O)[C@H](CCC(=O)O)NC(=O)[C@H](CCC(=O)O)NC(=O)[C@H](CCC(N)=O)NC(=O)[C@H](CO)NC(=O)[C@H](CO)NS(=O)(=O)c1cccc2c(N(C)C)cccc12)C(=O)O [KP−4E–Sdc1] (Dansyl-SSQEEYYA-OH)	40 ± 2 µM	-5.99 ± 0.06 kcal/mol	-0.65 ± 0.07 kcal/mol	–
NKDKEYYVCOOH [Neurexin1, reference compound]	–	–	–	binding to the Tiam2 PDZ domain (in words) [2]: bound the PDZ domain tightly
SSRKEYYACOOH [Model peptide, reference compound]	–	-5.38 ± 0.05 kcal/mol	–	–
Tiam1 PDZ (from UniProt Q13009)	–	–	–	Kd [3]: 112 µM
Tiam1 PDZ (protein) VTQSIHIEKSDTAADTYGFSLSSVEEDGIRRLYVNSVKETGLASKKGLKAGDEILEINNRAADALNSSML	–	–	–	Kd [4]: 40 µM

More lines, main results first:

Kd [1]	ΔGb (free energy of binding) [1]	ΔΔGb [1]	Molecule	other results
60.1 ± 0.6 µM	-5.75 ± 0.01 kcal/mol	-0.40 ± 0.05 kcal/mol	C[C@H](NC(=O)[C@H](Cc1ccccc1)NC(=O)[C@H](Cc1ccc(O)cc1)NC(=O)[C@H](CCC(=O)O)NC(=O)[C@H](CCCCN)NC(=O)[C@H](CCC(N)=O)NC(=O)[C@H](CO)NC(=O)[C@H](CO)NS(=O)(=O)c1cccc2c(N(C)C)cccc12)C(=O)O [YP−1F–Caspr4] (Dansyl-SSQKEYFA-OH)	–
106 ± 7 µM	-5.42 ± 0.07 kcal/mol	-0.07 ± 0.08 kcal/mol	C[C@H](NC(=O)[C@H](Cc1ccc(O)cc1)NC(=O)[C@H](Cc1ccccc1)NC(=O)[C@H](CCC(=O)O)NC(=O)[C@H](CCCCN)NC(=O)[C@H](CCC(N)=O)NC(=O)[C@H](CO)NC(=O)[C@H](CO)NS(=O)(=O)c1cccc2c(N(C)C)cccc12)C(=O)O [YP−2F–Sdc1] (Dansyl-SSQKEFYA-OH)	–
–	-6.23 ± 0.03 kcal/mol	-0.88 ± 0.06 kcal/mol	TKQEEFYACOOH [Syndecan1]	Σ Singles [1]: -0.71 ± 0.11 kcal/mol; binding to the Tiam1 PDZ domain (in words) [1]: bound the Tiam1 PDZ domain
